The source made the active and inactive calls. The rule behind the calls is not given here.
Tests used:
[1] = Antiproliferative activity against Hs683 cells after 72 hrs by MTT assay; assay type: functional, cell-based, Homo sapiens, Hs 683; conditions: Homo sapiens, Hs 683, 72 h
Outline: (§1)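 Cells cultured with each compound for three days; growth then read by the MTT colorimetric assay and reported as IC50 (µM).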

MCF7 [2] = experiment: Antiproliferative activity against MCF7 cells after 72 hrs by MTT assay; assay type: functional, cell-based, Homo sapiens; conditions: Homo sapiens, MCF7, 72 h; outline: as §1
[3] = Toxicity in ip dosed B6D2F1 mouse; assay type: organism-based; conditions: in vivo
Outline: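 Acute MTD was set by a single i.p. dose to groups of three healthy female B6D2F1 mice, at 2.5, 5, 10, 20, 40, 80 and 160 mg/kg. The MTD is the dose just below the lowest dose that killed at least one mouse.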

L1210 [4] = experiment: Antitumor activity in L1210 cells xenografted B6D2F1 mouse at 10 mg/kg, ip relative to control; assay type: functional; conditions: route intraperitoneal
Outline: (§2)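 Mice grafted with L1210 leukaemia cells on day 0, then dosed i.p. four times weekly on days 1-4 and 8-11. Five mice per group. Outcome is %T/C, the median survival of treated over control. Kruskal-Wallis test followed by Dunn comparisons against control.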

L1210 [5] = experiment: Antitumor activity in L1210 cells xenografted B6D2F1 mouse at 40 mg/kg, ip relative to control; assay type: functional; conditions: route intraperitoneal; outline: as §2
L1210 [6] = experiment: Antitumor activity in L1210 cells xenografted B6D2F1 mouse at 80 mg/kg, ip relative to control; assay type: functional; conditions: route intraperitoneal; outline: as §2
L1210 [7] = experiment: Antitumor activity in L1210 cells xenografted B6D2F1 mouse at 120 mg/kg, ip relative to control; assay type: functional; conditions: route intraperitoneal; outline: as §2
L1210 [8] = experiment: Antitumor activity in L1210 cells xenografted B6D2F1 mouse at 160 mg/kg, ip relative to control; assay type: functional; conditions: route intraperitoneal; outline: as §2
Mus musculus [9] = experiment: Hematotoxicity in B6D2F1 mouse assessed as platelet count at 10 mg/kg, iv; assay type: organism-based; parameters: dose 10 mg/kg, route intravenous; conditions: in vivo
Mus musculus [10] = experiment: Hematotoxicity in B6D2F1 mouse assessed as platelet count at 20 mg/kg, iv; assay type: organism-based; parameters: dose 20 mg/kg, route intravenous; conditions: in vivo
Mus musculus [11] = experiment: Hematotoxicity in B6D2F1 mouse assessed as platelet count at 40 mg/kg, iv; assay type: organism-based; parameters: dose 40 mg/kg, route intravenous; conditions: in vivo
Mus musculus [12] = experiment: Hematotoxicity in B6D2F1 mouse assessed as RBC count at 10 mg/kg, iv; assay type: organism-based; parameters: dose 10 mg/kg; conditions: in vivo
Mus musculus [13] = experiment: Hematotoxicity in B6D2F1 mouse assessed as RBC count at 20 mg/kg, iv; assay type: organism-based; parameters: dose 20 mg/kg, route intravenous; conditions: in vivo
Mus musculus [14] = experiment: Hematotoxicity in B6D2F1 mouse assessed as WBC count at 20 mg/kg, iv; assay type: organism-based; parameters: dose 20 mg/kg, route intravenous; conditions: in vivo
Mus musculus [15] = experiment: Hematotoxicity in B6D2F1 mouse assessed as WBC count at 40 mg/kg, iv; assay type: organism-based; parameters: dose 40 mg/kg, route intravenous; conditions: in vivo
Mus musculus [16] = experiment: Hematotoxicity in B6D2F1 mouse assessed as RBC count at 160 mg/kg, po; assay type: organism-based; parameters: dose 160 mg/kg, route oral; conditions: in vivo
Mus musculus [17] = experiment: Hematotoxicity in B6D2F1 mouse assessed as WBC count at 80 mg/kg, po; assay type: organism-based; parameters: dose 80 mg/kg, route oral; conditions: in vivo
Mus musculus [18] = experiment: Hematotoxicity in B6D2F1 mouse assessed as WBC count at 120 mg/kg, po; assay type: organism-based; parameters: dose 120 mg/kg, route oral; conditions: in vivo
Mus musculus [19] = experiment: Hematotoxicity in B6D2F1 mouse assessed as WBC count at 160 mg/kg, po; assay type: organism-based; parameters: dose 160 mg/kg, route oral; conditions: in vivo
A549 = experiment: Antitumor activity against human A549 cells xenografted in mouse at 10 mg/kg, iv; assay type: functional, organism-based; parameters: dose 10 mg/kg
Outline: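 Human A549 NSCLC cells grafted orthotopically into the lungs of immunocompromised mice. Compound given i.v. at 10 mg/kg. Survival gain assessed by survival curve analysis.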

[20] = target: DNA topoisomerase 2-alpha (Homo sapiens) (UniProt P11388); experiment: Inhibition of human topoisomerase 2-mediated kinetoplast DNA […] at 50 uM
Chain of DNA topoisomerase 2-alpha (Homo sapiens) (P11388 whole entry): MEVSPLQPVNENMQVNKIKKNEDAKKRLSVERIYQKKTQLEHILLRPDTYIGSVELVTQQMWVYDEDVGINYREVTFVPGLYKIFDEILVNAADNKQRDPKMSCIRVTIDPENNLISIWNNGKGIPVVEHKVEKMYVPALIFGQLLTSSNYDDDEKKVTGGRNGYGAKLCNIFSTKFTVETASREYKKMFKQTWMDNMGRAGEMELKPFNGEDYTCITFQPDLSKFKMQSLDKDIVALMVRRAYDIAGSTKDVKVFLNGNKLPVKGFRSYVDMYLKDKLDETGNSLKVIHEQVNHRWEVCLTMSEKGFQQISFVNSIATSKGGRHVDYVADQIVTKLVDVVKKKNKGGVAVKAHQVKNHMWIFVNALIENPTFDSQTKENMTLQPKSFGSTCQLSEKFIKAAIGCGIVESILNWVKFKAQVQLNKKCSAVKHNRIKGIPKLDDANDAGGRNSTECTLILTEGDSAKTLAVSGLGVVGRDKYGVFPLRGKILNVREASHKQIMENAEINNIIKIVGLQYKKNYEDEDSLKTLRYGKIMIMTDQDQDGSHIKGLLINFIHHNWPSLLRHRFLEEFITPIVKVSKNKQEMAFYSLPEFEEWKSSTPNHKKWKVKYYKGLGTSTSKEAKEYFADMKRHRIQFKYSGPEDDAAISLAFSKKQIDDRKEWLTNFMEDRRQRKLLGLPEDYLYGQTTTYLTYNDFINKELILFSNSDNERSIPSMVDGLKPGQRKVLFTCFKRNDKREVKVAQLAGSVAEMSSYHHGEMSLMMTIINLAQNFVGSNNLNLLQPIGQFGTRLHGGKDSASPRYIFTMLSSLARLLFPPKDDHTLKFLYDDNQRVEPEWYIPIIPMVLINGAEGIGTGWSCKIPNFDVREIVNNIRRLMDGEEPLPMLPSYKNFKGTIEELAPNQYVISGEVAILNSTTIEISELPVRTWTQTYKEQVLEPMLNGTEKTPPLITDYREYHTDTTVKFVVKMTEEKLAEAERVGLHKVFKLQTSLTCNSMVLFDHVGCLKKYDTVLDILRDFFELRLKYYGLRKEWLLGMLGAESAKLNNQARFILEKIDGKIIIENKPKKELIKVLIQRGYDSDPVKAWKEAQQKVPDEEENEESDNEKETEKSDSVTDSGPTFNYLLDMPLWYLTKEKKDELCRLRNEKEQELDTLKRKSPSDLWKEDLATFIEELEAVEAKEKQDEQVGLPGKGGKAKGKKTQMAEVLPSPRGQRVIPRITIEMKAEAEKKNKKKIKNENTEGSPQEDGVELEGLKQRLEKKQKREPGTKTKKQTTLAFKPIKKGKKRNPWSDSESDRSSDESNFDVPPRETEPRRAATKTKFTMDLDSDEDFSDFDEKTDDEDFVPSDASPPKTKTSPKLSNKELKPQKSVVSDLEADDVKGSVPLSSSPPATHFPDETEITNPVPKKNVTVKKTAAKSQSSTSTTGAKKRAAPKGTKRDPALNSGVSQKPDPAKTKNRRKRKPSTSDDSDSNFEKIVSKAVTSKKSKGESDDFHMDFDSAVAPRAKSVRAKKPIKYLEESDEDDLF
Outline: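 Topoisomerase II strand-passage activity by kDNA decatenation; compounds at 50 µM; catenated networks stay in wells, decatenated kDNA enters ethidium bromide-stained agarose gel; no-enzyme and no-drug reactions as controls.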

PC-3 [21] = experiment: Induction of apoptosis in human PC3 cells at 10 uM after 72 hrs; assay type: functional
Outline: (§3)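 Prostate cancer cells exposed for 72 h to 0, 1 or 10 µM. Apoptosis quantified by flow cytometry after Annexin V-FITC staining.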

DU-145 [22] = experiment: Induction of apoptosis in human DU145 cells at 10 uM after 72 hrs; assay type: functional; outline: as §3
PC-3 [23] = experiment: Induction of apoptosis in human PC3 cells assessed as p53 activation; assay type: functional, cell-based
Outline: (§4)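 PC-3 and DU-145 cells treated over 72 h at 1 and 10 µM, compared with untreated cells. p53, PARP cleavage and procaspase-3/-9 activation assessed by immunoblotting.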

DU-145 [24] = experiment: Induction of apoptosis in human DU145 cells assessed as p53 activation; assay type: functional, cell-based; outline: as §4
MCF7 [25] = experiment: Induction of apoptosis in human MCF7 cells assessed as p53 activation; assay type: functional, cell-based
Outline: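 MCF-7 cells treated and p53 activation assessed by immunoblotting, with tubulin as loading control. Adriamycin (2.5 µM, 24 h) served as positive control.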

PC-3 [26] = experiment: Induction of apoptosis in human PC3 cells assessed as procaspase-8 activation; assay type: functional, cell-based
PC-3 [27] = experiment: Induction of apoptosis in human PC3 cells assessed as PARP cleavage activation; assay type: functional, cell-based; outline: as §4
DU-145 [28] = experiment: Induction of apoptosis in human DU145 cells assessed as procaspase-9 activation; assay type: functional, cell-based; outline: as §4
PC-3 [29] = experiment: Induction of autophagy in human PC3 cells by acridine orange staining at 10 uM after 72 hrs; assay type: functional
DU-145 [30] = experiment: Induction of autophagy in human DU145 cells by acridine orange staining at 10 uM after 72 hrs; assay type: functional
PC-3 [31] = experiment: Cell cycle arrest in PC3 cells assessed as accumulation at G2 phase at 10 uM after 72 hrs; assay type: functional, cell-based; conditions: Homo sapiens
Outline: (§5)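 PC-3 or DU-145 cells treated for 72 h with 0, 1 or 10 µM. Cell-cycle distribution (G0/G1, S, G2/M) determined by propidium iodide staining.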

DU-145 [32] = experiment: Cell cycle arrest in DU145 cells assessed as accumulation at G2 phase at 10 uM after 72 hrs; assay type: functional, cell-based; conditions: Homo sapiens; outline: as §5
PC-3 [33] = experiment: Induction of senescence in human PC3 cells; assay type: functional, cell-based
Outline: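 SA-β-galactosidase staining of PC-3 and DU-145 prostate cancer cells after 72 h at 10 µM; adriamycin 20 nM as positive control; expressed as percentage of positively stained cells.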

Mus musculus [34] = experiment: Hematotoxicity in ip dosed B6D2F1 mouse assessed as decrease in WBC count; assay type: organism-based; conditions: in vivo
Outline: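 Healthy female B6D2F1 mice, 10 per group, were dosed i.p. three times a week for five consecutive weeks (15 doses). Each compound was given at two dose levels chosen relative to its MTD, in DMSO/saline 5:95 v/v. Mice were sacrificed 3 days after the last dose, and platelet, RBC and WBC counts were taken by Coulter counter. Data are mean ± SEM.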

[35] = Antitumor activity against mouse MXT-HI cells xenografted in B6D2F1 mouse at 160 mg/kg, ip relative to control; assay type: functional; conditions: route intraperitoneal
Outline: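 MXT-HI mammary adenocarcinoma grafted s.c. onto female B6D2F1 mice. Dosing i.p., five injections weekly for three weeks from day 14 post-graft. Nine mice per group. Tumour surface area measured, and survival expressed as %T/C, the ratio of treated to control median survival time.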

Homo sapiens = organism: Homo sapiens; experiment: Inhibition of human topoisomerase 2 at 50 uM by plasmid linearization assay
MDA-MB-231 = experiment: Antitumor activity against human MDA-MB-231 cells xenografted in immunocompromised mouse at 10 mg/kg, iv

With `CN(C)CCN1C(=O)c2cccc3cc(NC(=O)NC(=O)C(Cl)(Cl)Cl)cc(c23)C1=O` the IC50 [1] was 0.8 µM, the IC50 (MCF7 [2]) was 1.8 µM and the MTD [3] was > 160 mg/kg. For the same molecule, the Activity (L1210 [4]) was 197%, the Activity (L1210 [5]) was 272% and the Activity (L1210 [6]) was >300%. For the same molecule, the Activity (L1210 [7]) was 281%, the Activity (L1210 [8]) was 300% and the Activity (Mus musculus [9]) was 402 10^3 /uL. For the same molecule, the Activity (Mus musculus [10]) was 397 10^3 /uL, the Activity (Mus musculus [11]) was 430 10^3 /uL and the Activity (Mus musculus [12]) was 9.41 10^6 /uL. The Activity (Mus musculus [13]) was 9.09 10^6 /uL, the Activity (Mus musculus [14]) was 2.92 10^3 /uL and the Activity (Mus musculus [15]) was 2.97 10^3 /uL. The Activity (Mus musculus [16]) was 10.13 10^6 /uL, the Activity (Mus musculus [17]) was 3.21 10^3 /uL and the Activity (Mus musculus [18]) was 2.85 10^3 /uL. The Activity (Mus musculus [19]) was 2.82 10^3 /uL, the Activity (A549) was “Active” and the Activity [20] was “Active”. For the same molecule, the Activity (PC-3 [21]) was 10%, the Activity (DU-145 [22]) was 15% and the Activity (PC-3 [23]) was “inactive”. The Activity (DU-145 [24]) was “inactive”, the Activity (MCF7 [25]) was “inactive” and the Activity (PC-3 [26]) was “inactive”. The Activity (PC-3 [27]) was “inactive”, the Activity (DU-145 [28]) was “inactive” and the Activity (PC-3 [29]) was 35%. For the same molecule, the Activity (DU-145 [30]) was 10%, the Activity (PC-3 [31]) was “Active” and the Activity (DU-145 [32]) was “inactive”. For the same molecule, the Activity (PC-3 [33]) was “inactive”, the Activity (Mus musculus [34]) was “Non-toxic” and the Activity [35] was 183%. For the same molecule, the Activity (Homo sapiens) was “inactive” and the Activity (MDA-MB-231) was “Active”.

Reference: ChEMBL document CHEMBL1148725, “2,2,2-Trichloro-N-({2-[2-(dimethylamino)ethyl]-1,3-dioxo-2,3-dihydro-1H-benzo[de]isoquinolin- 5-yl}carbamoyl)acetamide (UNBS3157), a novel nonhematotoxic naphthalimide derivative with potent antitumor activity” (J Med Chem, 2007)
